Screens as filed in PubChem.
Sampled rows, rich in hits. Any-hit rate of the full collection: about 9.4%.
Mdm2 MdmX PPI: inhibitors of human Mdm2-MdmX association, primary screen, cell-based, luminescence, split luciferase, SaOS-2, uHTS | SaOS-2 split-luciferase Mdm2/MdmX complementation | inhibition, % at 8 µM | 3% of 330,000 active | AID 485346, 2010;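 active = inhibition of at least 50% at 8 µM in the primary screen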
Target sequence (O15151 whole entry, looked up): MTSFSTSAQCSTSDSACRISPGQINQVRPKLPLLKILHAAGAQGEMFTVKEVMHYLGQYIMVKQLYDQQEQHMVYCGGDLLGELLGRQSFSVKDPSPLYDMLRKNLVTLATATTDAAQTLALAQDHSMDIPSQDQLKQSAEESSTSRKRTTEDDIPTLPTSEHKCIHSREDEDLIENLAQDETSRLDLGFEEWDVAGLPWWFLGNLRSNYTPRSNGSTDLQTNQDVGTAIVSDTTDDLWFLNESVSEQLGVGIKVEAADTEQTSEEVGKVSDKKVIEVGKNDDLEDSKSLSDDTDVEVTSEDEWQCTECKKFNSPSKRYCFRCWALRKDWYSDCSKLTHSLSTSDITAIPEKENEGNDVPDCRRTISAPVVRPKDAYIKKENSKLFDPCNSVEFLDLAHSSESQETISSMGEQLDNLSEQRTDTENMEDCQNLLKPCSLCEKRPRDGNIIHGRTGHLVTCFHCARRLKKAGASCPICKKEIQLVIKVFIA
Target sequence (Q00987 whole entry, looked up): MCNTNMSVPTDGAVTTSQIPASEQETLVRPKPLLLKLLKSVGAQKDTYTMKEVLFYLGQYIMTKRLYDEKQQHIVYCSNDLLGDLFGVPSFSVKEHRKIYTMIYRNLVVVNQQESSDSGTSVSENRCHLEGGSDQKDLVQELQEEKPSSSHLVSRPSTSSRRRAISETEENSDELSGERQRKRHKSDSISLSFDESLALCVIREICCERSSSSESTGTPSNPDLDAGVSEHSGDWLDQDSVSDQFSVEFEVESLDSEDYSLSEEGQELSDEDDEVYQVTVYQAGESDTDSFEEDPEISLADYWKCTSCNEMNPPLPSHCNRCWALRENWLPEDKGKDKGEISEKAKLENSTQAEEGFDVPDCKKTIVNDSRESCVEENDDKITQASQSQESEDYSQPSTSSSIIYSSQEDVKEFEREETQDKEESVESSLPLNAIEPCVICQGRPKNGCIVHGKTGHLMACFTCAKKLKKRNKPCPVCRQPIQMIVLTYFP
T cruzi repl: inhibitors of intracellular T. cruzi growth, primary screen, luminescence, NIH3T3 host cells; T. cruzi beta-gal in NIH3T3, 90 h; inhibition, % (concentration not given with the values); 1.4% of 300,000 active; AID 1885, 2009;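 active = mean inhibition across valid replicates above about 55%, limit read from the data; inconclusive = mean below that limit but half or more replicates reach it; inactive = mean below it, under half of replicates reach it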;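 also: signal also drops with host cell toxicity which is not excluded here; 0% = plate median of DMSO wells and 100% = zero luminescence signal; higher percent means less beta-gal luminescence so fewer parasites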
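System: NIH/3T3 fibroblasts plus reporter T. cruzi. Medium: DMEM plus 2% FBS. Probe or stimulus: 5000 reporter trypomastigotes per well. Compound: single 50 nL compound addition per well in DMSO. Incubation: co-culture of at least 90 h after 3 h attachment. Detection: GalScreen β-gal luminescence, detergent lysis, 60 min. Evaluation: parasite load inhibition, %.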
SKKanGAS inh: S. pyogenes SKKanGAS growth inhibitors in kanamycin, primary screen, streptokinase expression inhibitor project, SKKanGAS strain, BacTiter-Glo luminescence. 6 h. inhibition, % at 7.5 µM. 1.3% of 300,000 active. AID 1662, 2009;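 active = mean replicate score, as percent of positive control median, at least 50; inconclusive = mean below 50 but one replicate at or above 50; inactive = mean and every replicate below 50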;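 also: strain carries kanamycin resistance gene driven by streptokinase promoter and grows in 40 µg/ml kanamycin; loss of luminescence reflects streptokinase promoter inhibition or plain growth inhibition; 0% = median of DMSO wells and 100% = positive control at its reference dose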
L major viab: Leishmania major promastigote growth inhibition, primary screen; 9% of 200,000 active; AID 1063, 2008; Leishmania major promastigotes, resazurin fluorescence viability; inhibition, % at 10 µM; in the data active = inhibition above about 50%;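 also: promastigotes grown with compound for 44 hours at 28 °C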
Beta apoptosis: inhibitors of cytokine-induced beta cell apoptosis, primary screen, luminescence. INS-1E cytokine-induced death, ATP luminescence, 48 h; percent of positive-control rescue, neutral wells zero. protection from apoptosis, % (test concentration not listed). 0.8% of 300,000 active;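 active = Every replicate reaches about 75%, or at least half do and their mean reaches it too, limit read from the data; inconclusive = At least half of replicates reach the limit but their mean does not; inactive = Under half of replicates reach the limit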;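 also: 0% = cytokine-treated negative control wells and 100% = positive control rescue; higher means more ATP so stronger rescue from cytokine killing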
CSC inhib: cancer stem cell viability inhibitors, primary screen, luminescence; cancer stem cell-like cells viability; inhibition, % at 7.5 µM; 1.1% of 300,000 active; AID 2717, 2010; in the data active = inhibition above about 75%; inconclusive = no clear call, values can overlap the other calls; tested in HMLE shEcad cells
The depositor's hits bear a star; ? = inconclusive; . = no result given.

SMILES	Mdm2 MdmX PPI	T cruzi repl	SKKanGAS inh	L major viab	Beta apoptosis	CSC inhib
CCOc1ccc(-c2nnc(Nc3ccc(OC)c(C(=O)N4CCCCC4)c3)c3ccccc23)cc1	37.8	21.4	20.4	61.1*	10.3	16.6
O=C(O)CC1S/C(=N/N=C/c2ccc(-c3ccccc3[N+](=O)[O-])o2)NC1=O (stereo unspecified)	4.8	-19.0	3.1	100.5*	3.2	2.5
O=C(CCN1CCCCC1)Nc1ccccc1	14.6	8.7	0.2	-2.6	-2.9	-2.3
O=c1nc2ccccc2c2n1CC(CN1CCN(C(c3ccccc3)c3ccccc3)CC1)N2 (stereo unspecified)	30.3	16.2	4.6	66.5*	-4.7	-2.4
CCOc1cc(CNc2ccc(N(C)C)cc2)cc(Br)c1OCC(=O)NC(C)(C)C	8.0	50.0	18.8	100.7*	-2.6	-0.9
O=C(NC1CCCCCC1)c1ccc(CN2CCOCC2)cc1	-15.6	-2.8	-1.2	59.3*	1.5	-8.1
Cc1ccc(NC(=O)CCN2C(=O)c3cccc4cccc(c34)C2=O)cc1	-0.3	15.8	7.6	-2.2	-3.4	12.3
O=c1cc(O)n(Cc2ccc(F)cc2)c(=O)[nH]1	13.6	-4.5	1.2	.	-17.8	-2.9
Cc1ccc(OCCC(=O)OC(C)C(=O)NC2CC2)cc1 (stereo unspecified)	37.7	-15.7	-8.2	.	1.0	-3.6
CSc1nc2cc(C)nn2c(-c2ccccc2Cl)c1C#N	-28.9	-7.0	-3.1	.	-2.3	1.1
C=CCc1cccc(/C=N/NC(=O)c2ccccc2Br)c1O	38.3	60.9*	10.9	9.2	70.2	56.9
CC(CNC(=O)CN(C)CC(=O)Nc1ccccc1Br)c1ccccc1 (stereo unspecified)	19.8	.	.	.	.	.
Cn1c(=O)c2c(nc(CN3CCN(C(=O)c4ccco4)CC3)n2Cc2ccccc2)n(C)c1=O	7.9	1.1	1.2	-0.9	-2.5	-8.4
O=C(Nc1ccc(CN2CCOCC2)cc1)c1ccc(-c2ccc(Cl)cc2Cl)o1	34.1	14.5	-0.7	73.5*	8.1	?
CC(=O)c1cccc(CN2CCCC(CCC(=O)NCc3ccc(F)c(F)c3)C2)c1 (stereo unspecified)	5.2	75.7*	-7.0	98.3*	-0.1	-3.6
COC(=O)C1CCN(C2=C(NS(=O)(=O)c3ccc(Cl)cc3)C(=O)c3ccccc3C2=O)CC1	2.4	-6.7	34.7	.	6.1	15.6
O=C1/C(=C\c2ccc3c(c2)OCO3)CCC/C1=C/c1ccc2c(c1)OCO2	33.7	0.3	10.3	48.5	13.4	28.2
CCN(CC)c1ccc(/C=N/N(c2ccccc2)c2ccccc2)c(O)c1	-5.6	39.7	-2.6	-7.9	95.1*	53.1
CCCCCSc1nnc(-c2ccccc2NC(C)=O)c(=O)[nH]1	-5.9	-19.8	2.4	-4.7	-2.5	.
COc1ccc(NC(=O)Cc2coc3ccc4ccccc4c23)cc1S(=O)(=O)N1CCOCC1	16.2	0.7	0.4	78.3*	-6.6	1.4
CC1CC(C)CN(C(=O)c2ccc(N3CC4CC(C3)c3cccc(=O)n3C4)c([N+](=O)[O-])c2)C1 (stereo unspecified)	-13.6	4.7	-7.7	56.3*	-3.6	-2.5
COc1ccc(C(=O)NCCC(=O)N2CCC3(CC2)NCCc2[nH]cnc23)cc1	14.1	-20.5	-1.0	.	-5.3	7.8
COc1ccc(C(=O)COC(=O)CCN=C2NS(=O)(=O)c3ccccc32)c(OC)c1	1.0	-9.7	1.8	.	.	-12.7
CCCCOc1ccc(C(=O)NCC(=O)NNC(=O)C2COc3ccccc3O2)cc1 (stereo unspecified)	12.6	.	.	.	-2.7	-8.2
COC(=O)c1ccc(NC(CC(C)C)C(=O)OC)c([N+](=O)[O-])c1 (stereo unspecified)	12.6	-14.4	-10.0	52.0*	-3.0	-10.7
SMILES	Mdm2 MdmX PPI	T cruzi repl	SKKanGAS inh	L major viab	Beta apoptosis	CSC inhib
CCCc1nnc(NC(=O)c2nc(S(=O)(=O)Cc3ccc(C)cc3)ncc2Cl)s1	35.1	-3.8	1.8	.	-18.0	107.7*
O=Cc1c[nH]c2ccc(C(=O)c3ccccc3)cc12	9.5	-6.0	4.6	.	-6.1	23.9
Cc1c(CCOC(=O)c2ccccc2)sc[n+]1Cc1ccccc1	0.9	6.9	0.4	-3.4	-16.8	.
Cc1cccc(N2CC(C(=O)NC3CCCCCC3)CC2=O)c1C (stereo unspecified)	-6.2	.	.	.	2.0	-3.5
CCOc1cc(NC(=O)C2CC2)c(OCC)cc1NC(=O)c1ccccc1OCC	35.7	16.6	17.2	.	31.4	40.3
Cc1ccc(C(C(=O)NCC2CCCO2)N(Cc2ccccc2)C(=O)c2ccc(-c3ccccc3)[nH]2)o1 (stereo unspecified)	28.1	33.6	21.5	53.0*	-4.7	38.0
Cc1cc(NNC(=O)c2cccc(C(F)(F)F)c2)nc2c1c(C)nn2C	0.5	-30.6	0.2	.	43.7	3.3
Cn1cc(CN2CCCC(C(=O)c3ccc(-c4ccccc4)cc3)C2)cn1 (stereo unspecified)	6.2	?	-6.8	90.5*	0.0	9.7
Cc1ccc(Nc2nnc(SCC(=O)Nc3ccccc3[N+](=O)[O-])s2)cc1	0.7	-5.3	-6.7	-3.7	-8.0	-6.7
O=C(N/N=C/c1cccc(Oc2ccccc2)c1)c1ccccc1Br	20.8	-35.6	3.2	95.5*	.	.
O=C(Nc1ncc(Cc2ccc(C(F)(F)F)cc2)s1)c1ccc(-c2cccc([N+](=O)[O-])c2)o1	24.5	36.1	13.8	89.9*	7.1	42.8
O=C(COc1ccccc1-c1ccccc1)N/N=C/c1ccc2ccccc2c1	.	13.1	88.2*	40.6	97.1*	100.5*
CSc1ccc(CN2CCN(CC=C(C)C)C(CCO)C2)cc1 (stereo unspecified)	-6.6	29.3	4.9	64.6*	-0.7	26.4
CCCCNC(=O)CC(C(=O)N1CCc2ccccc21)n1ccnc1 (stereo unspecified)	-21.7	-6.8	-2.5	88.2*	0.3	.
COc1cc(/C=N/NC(=O)c2cccnc2)ccc1OCC(=O)Nc1ccc(C)cc1	7.1	-17.0	1.9	54.5*	-4.8	9.8
Cc1ccc(-c2cc(C(F)F)nc(N3CCC(C)CC3)n2)cc1	0.8	4.4	63.1*	1.6	.	43.7
Clc1ccc(N2COC3c4cccc5cccc(c45)C32)cc1 (stereo unspecified)	1.0	17.1	?	-2.2	-6.0	11.2
C=CCSc1nnc(-c2sc(-c3ccccc3)nc2C)n1C	-24.9	20.7	-22.8	1.6	-3.1	-10.9
CCc1nnc(N/N=C/c2c(Cl)cccc2Cl)n1N	10.0	10.2	-5.3	50.3*	-1.7	-12.5
COc1ccc(-c2noc(CCC(=O)NCCCN3CCC(Cc4ccccc4)CC3)n2)cc1	42.6	10.8	3.2	100.5*	33.1	-7.8
Cc1nn(-c2ccccc2)c(N)c1C1(O)C(=O)Nc2ccc([N+](=O)[O-])cc21 (stereo unspecified)	-5.0	-11.5	3.7	.	-4.9	3.2
